Data set [1] can be described thus: Lipophilicity, log D of the compound. Format: physicochemical. To be noted: octanol/water.
Data set [2] is described as follows: Solubility of the compound in phosphate buffered saline at pH 7.4. It is filed as physicochemical.
Data set [3] is described as follows: Solubility of the compound in phosphate buffered saline at pH 5. It is filed as physicochemical.
Data set [4] has as its target T1, Histamine H1 receptor (Homo sapiens, UniProt P35367). Briefly: Antagonist activity at human recombinant histamine H1 receptor expressed in intact CHO cells assessed as inhibition of histamine-induced cellular calcium mobilization at 100 nM incubated for 30 mins measured after washout followed by repeat histamine challenge at intervals of 90 and 270 mins by FLIPR assay. Format: functional, cell-based. (Calcium flux is commonly read through the fluorescence of an indicator in the cells.)

Data set [5] deals with T2, Alpha-1A adrenergic receptor (Homo sapiens, UniProt P35348).
T2 sequence (P35348 whole entry): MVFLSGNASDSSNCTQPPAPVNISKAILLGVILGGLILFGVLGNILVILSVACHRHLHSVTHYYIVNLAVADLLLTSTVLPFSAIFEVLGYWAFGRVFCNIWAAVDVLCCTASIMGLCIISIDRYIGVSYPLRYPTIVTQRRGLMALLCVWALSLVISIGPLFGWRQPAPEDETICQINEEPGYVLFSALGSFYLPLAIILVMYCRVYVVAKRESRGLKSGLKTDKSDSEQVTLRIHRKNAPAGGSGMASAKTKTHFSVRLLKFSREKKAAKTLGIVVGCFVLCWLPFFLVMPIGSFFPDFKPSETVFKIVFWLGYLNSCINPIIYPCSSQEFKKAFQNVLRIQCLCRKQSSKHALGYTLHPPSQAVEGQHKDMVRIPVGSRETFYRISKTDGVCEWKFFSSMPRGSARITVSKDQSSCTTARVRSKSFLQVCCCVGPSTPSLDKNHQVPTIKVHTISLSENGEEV
Briefly: Binding affinity to human adrenergic alpha1A receptor expressed in rat intact fibroblasts.

A further data set deals with Histamine H3 receptor (Homo sapiens, UniProt Q9Y5N1). Briefly: Antagonist activity at human recombinant histamine H3 receptor expressed in CHO cells assessed as inhibition of histamine-induced GTP-gammaS binding. Format: functional, cell-based. The essentials:
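Membranes from CHO cells transfected with cloned human H3 receptor; reduction of histamine-stimulated GTPγS binding, detected by scintillation proximity.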
Background: GTPγS is a poorly hydrolysed GTP analogue; its binding reports G protein activation.

In data set [6] the target is T3, Alpha-1B adrenergic receptor (Homo sapiens, UniProt P35368).
T3 sequence (P35368 whole entry): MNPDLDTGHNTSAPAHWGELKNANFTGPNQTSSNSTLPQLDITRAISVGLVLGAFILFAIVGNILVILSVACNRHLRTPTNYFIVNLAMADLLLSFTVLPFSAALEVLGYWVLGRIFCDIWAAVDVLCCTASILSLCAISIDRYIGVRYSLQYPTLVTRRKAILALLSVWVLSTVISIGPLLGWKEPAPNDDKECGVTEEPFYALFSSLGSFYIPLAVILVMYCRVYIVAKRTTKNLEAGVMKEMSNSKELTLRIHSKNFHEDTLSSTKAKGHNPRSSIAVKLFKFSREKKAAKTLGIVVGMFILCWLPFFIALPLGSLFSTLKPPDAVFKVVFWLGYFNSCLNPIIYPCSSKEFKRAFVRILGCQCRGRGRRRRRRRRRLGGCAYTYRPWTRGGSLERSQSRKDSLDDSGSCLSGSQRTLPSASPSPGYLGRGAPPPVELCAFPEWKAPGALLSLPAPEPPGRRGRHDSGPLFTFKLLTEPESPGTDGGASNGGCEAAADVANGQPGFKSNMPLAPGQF
Briefly: Binding affinity to human adrenergic Alpha-1B receptor expressed in rat intact fibroblasts. The procedure, abridged: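 Plate-based calcium imaging in intact Rat1 fibroblasts expressing the human α1B adrenoceptor.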

Data set [7] addresses T1, Histamine H1 receptor. Briefly: Antagonist activity at human recombinant histamine H1 receptor expressed in intact CHO cells assessed as inhibition of histamine-induced cellular calcium mobilization by FLIPR assay. Format: functional, cell-based. The procedure, abridged: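 Human recombinant H1 receptor in intact CHO cells; inhibition of agonist-induced calcium mobilization read with Fluo-4AM in FLIPR. EC50 came from a four-parameter logistic fit, and pA2 = log(DR−1) − log[B], where DR is the EC50 ratio versus control.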

For data set [8], the target named is T1, Histamine H1 receptor. Briefly: Antagonist activity at human recombinant histamine H1 receptor expressed in intact CHO cells assessed as inhibition of histamine-induced cellular calcium mobilization at 100 nM after 30 mins by FLIPR assay. Format: functional, cell-based. To be noted: read-out: pA2 (converted). The essentials: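 Intact CHO cells expressing recombinant human H1; Fluo-4AM calcium dye read on FLIPR. Histamine concentration-response curves run without or with antagonist at a single 100 nM, 30 min incubation. EC50 from four-parameter logistic fit; pA2 = log(DR-1) - log[B], DR being EC50 with antagonist over control EC50.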

From ChEMBL document CHEMBL1764974, “The discovery of phthalazinone-based human H1 and H3 single-ligand antagonists suitable for intranasal administration for the treatment of allergic rhinitis” (J Med Chem, 2011) come the findings set out here.

As a reminder, the logD is the decadic logarithm of the distribution of all forms, ionised or not, between an organic phase and buffer at a given pH. Broadly, the solubility is how much of the substance goes into solution per volume. The low end stands for a poorly soluble substance, the high end for a readily soluble substance. As usually defined, the pKi is the Ki on a negative log10 scale, so that one unit is a factor of ten.

pKi: −log10 of the molar value. The source made the active and inactive calls. The calls are words filed in the database; no cut-off is given here.

T1 sequence (P35367 whole entry): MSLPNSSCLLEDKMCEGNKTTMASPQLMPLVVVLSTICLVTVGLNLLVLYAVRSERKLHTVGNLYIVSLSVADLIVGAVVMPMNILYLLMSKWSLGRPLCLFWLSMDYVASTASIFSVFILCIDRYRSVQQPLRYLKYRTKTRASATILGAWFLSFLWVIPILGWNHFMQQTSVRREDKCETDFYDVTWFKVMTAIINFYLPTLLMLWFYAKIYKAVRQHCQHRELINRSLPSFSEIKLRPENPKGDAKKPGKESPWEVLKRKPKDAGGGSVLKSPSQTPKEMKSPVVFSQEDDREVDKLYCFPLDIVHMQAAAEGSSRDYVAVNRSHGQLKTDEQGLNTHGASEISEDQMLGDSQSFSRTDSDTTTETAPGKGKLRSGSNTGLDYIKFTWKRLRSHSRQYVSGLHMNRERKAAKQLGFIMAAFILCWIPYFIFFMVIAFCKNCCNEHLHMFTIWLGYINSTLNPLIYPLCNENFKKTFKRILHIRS
Sequence of Histamine H3 receptor (Q9Y5N1 whole entry): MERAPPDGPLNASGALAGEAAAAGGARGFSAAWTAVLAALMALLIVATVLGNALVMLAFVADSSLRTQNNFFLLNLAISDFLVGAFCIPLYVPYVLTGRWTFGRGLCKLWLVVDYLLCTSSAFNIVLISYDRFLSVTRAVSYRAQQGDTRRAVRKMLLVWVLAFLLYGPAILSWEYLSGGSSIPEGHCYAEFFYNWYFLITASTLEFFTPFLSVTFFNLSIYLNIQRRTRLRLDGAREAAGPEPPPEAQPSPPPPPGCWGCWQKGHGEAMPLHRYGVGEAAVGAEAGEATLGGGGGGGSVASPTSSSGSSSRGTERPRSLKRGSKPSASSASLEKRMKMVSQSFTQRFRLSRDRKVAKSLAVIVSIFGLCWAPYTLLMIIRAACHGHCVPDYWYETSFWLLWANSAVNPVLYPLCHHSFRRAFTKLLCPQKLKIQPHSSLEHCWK

`CN1CCCC(n2nc(Cc3ccc(Cl)cc3)c3ccccc3c2=O)CC1.Cl` (racemic) [AZELASTINE HYDROCHLORIDE]: in data set [1] (read-out: logD), the logD turned out to be 2.25. In addition, in [2], the solubility came out at 144 µg/mL.

In data set [1], `O.O=S(=O)(O)c1cccc2c(S(=O)(=O)O)cccc12.O=c1c2ccccc2c(Cc2ccc(Cl)cc2)nn1C[C@H]1CCCN1CCCCc1ccc(OCCCN2CCCCCC2)cc1` gave a logD of 3. Further, the concentration in solution in data set [3] (solubility) came to 20 µg/mL.

On to `O=c1c2ccccc2c(Cc2ccc(Cl)cc2)nn1C[C@H]1CCCN1CCCCCc1ccc(OCCCN2CCCCCC2)cc1`, for which the inhibition result on Histamine H1 receptor [4] was “Active”. For the same compound, the pKi in data set [5] was 7.60; at Histamine H3 receptor it was 9.40; in [6] it was 7.30; at Histamine H1 receptor [7], 7.90. In addition, the Kb at Histamine H1 receptor [8] was 1.26 nM.
